In brackets after ≈: the same amount, converted by molar mass. Activity calls are given as the source filed them. No cut-off for these calls is given here.
Tests used:
E. coli GroEL/ES [1] = biological target: T1, E. coli GroEL/ES (Escherichia coli, UniProt P0A6F5); experiment: (§1) Inhibition of Escherichia coli GroEL/GroES using Escherichia coli GroEL expressed in Escherichia coli DH5alpha cells and Escherichia coli GroES expressed in Escherichia coli BL21(DE3) cells assessed as inhibition of denatured rhodanese refolding by measuring reduction in thiocyanate production incubated for 60 mins by micro plate reader analysis
Summary of the method: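 Urea-denatured rhodanese bound to GroEL/GroES in folding buffer containing thiosulfate. After 60 min at 37°C, thiocyanate reaction (KCN, thiosulfate, phosphate) run, then formaldehyde quench and ferric nitrate added. Fe(SCN)3 read at 460 nm after 15 min RT, with protein-free baseline plates.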

E. coli GroEL/ES [2] = biological target: T1, E. coli GroEL/ES; experiment: Inhibition of Escherichia coli GroEL/GroES using Escherichia coli GroEL expressed in Escherichia coli DH5alpha cells and Escherichia coli GroES expressed in Escherichia coli BL21(DE3) cells assessed as reduction in native refolded rhodanese-mediated thiocyanate production by micro plate reader analysis
E. coli GroEL/ES [3] = biological target: T1, E. coli GroEL/ES; experiment: Inhibition of Escherichia coli GroEL/GroES using Escherichia coli GroEL expressed in Escherichia coli DH5alpha cells and Escherichia coli GroES expressed in Escherichia coli BL21(DE3) cells assessed as reduction in pig heart native refolded MDH-mediated NADH production by micro plate reader analysis
Summary of the method: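 Native MDH counter-screen. GroEL/ES-dMDH refolding run 60 min at 37°C, then EDTA-quenched without compound. IC50 averaged from at least triplicate.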

E. coli GroEL/ES [4] = biological target: T1, E. coli GroEL/ES; experiment: as §1, with “pig heart MDH” for “rhodanese”, “NADH” for “thiocyanate”
Summary of the method: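 Denatured MDH (guanidine-HCl/DTT, 30 min RT) bound to GroEL with GroES in Tris pH 7.4, KCl, MgCl2, DTT buffer. 60 min at 37°C, EDTA quench to 100 mM. Refolded MDH activity read with mesoxalate/NADH at 340 nm. Log-averaged IC50 from replicates.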

E. coli GroEL/ES [5] = biological target: T1, E. coli GroEL/ES; experiment: Inhibition of Escherichia coli GroEL/GroES using Escherichia coli GroEL expressed in Escherichia coli DH5alpha cells and Escherichia coli GroES expressed in Escherichia coli BL21(DE3) cells assessed as reduction in denatured pig heart MDH ATPase activity by malachite green dye based assay
Escherichia coli [6] = experiment: Antibacterial activity against Escherichia coli DH5alpha assessed as reduction in bacterial growth incubated for 6 to 8 hrs; format: functional, organism-based; details: DH5[alpha]
Escherichia coli [7] = experiment: Antibacterial activity against acrB-deficient Escherichia coli MC4100 assessed as reduction in bacterial growth incubated for 6 to 8 hrs; format: functional, organism-based
Escherichia coli [8] = experiment: Antibacterial activity against Escherichia coli SM101 assessed as reduction in bacterial growth incubated for 12 hrs by UV-Vis spectrophotometric analysis; format: functional, organism-based; details: SM101, 12 h
Bacillus subtilis = experiment: Antibacterial activity against Bacillus subtilis 168 assessed as reduction in bacterial growth incubated for 6 to 8 hrs; format: functional, organism-based; details: subsp. subtilis str. 168
Enterococcus faecium = experiment: Antibacterial activity against multidrug resistant Enterococcus faecium NCTC 7171 (ATCC 19434) assessed as reduction in bacterial growth incubated for 6 to 8 hrs; format: functional, organism-based
Summary of the method: (§2)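 Broth proliferation assay. S. aureus and MRSA grown in ATCC Medium 18, other pathogens in Brain Heart Infusion. Stagnant incubation at 37°C under breathable seal. OD600 read at mid-log (6-8 h) and corrected with bacteria-free baseline plates. EC50 by variable-slope nonlinear fit, at least triplicate.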

Staphylococcus aureus [9] = experiment: Antibacterial activity against methicillin resistant Staphylococcus aureus subsp. aureus HPV107 (ATCC BAA-44) assessed as reduction in bacterial growth incubated for 6 to 8 hrs; format: functional, organism-based; summary of the method: as §2
HSP60/HSP10 [10] = biological target: T2, HSP60/HSP10 (Homo sapiens, UniProt P10809); experiment: Inhibition of human HSP60/HSP10 expressed in Escherichia coli Rosetta2(DE3) cells assessed as inhibition of denatured pig heart MDH refolding by measuring reduction in NADH production incubated for 60 mins by micro plate reader analysis
Summary of the method: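 Pig heart MDH was denatured in guanidine-HCl (dMDH) and complexed with HSP60, then HSP10, in Tris pH 7.4/KCl/MgCl2/DTT buffer. EDTA quench (100 mM final); refolded MDH activity was followed with mesoxalate/NADH at 340 nm.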

HSP60/HSP10 [11] = biological target: T2, HSP60/HSP10; experiment: Inhibition of human HSP60/HSP10 expressed in Escherichia coli Rosetta2(DE3) cells assessed as reduction in denatured pig heart MDH ATPase activity by malachite green dye based assay
[12] = Cytotoxicity against human THLE3 cells assessed as reduction in cell viability after 48 hrs by alamar blue assay; format: cell-based; details: THLE3, 48 h
HEK293 = experiment: Cytotoxicity against HEK293 cells assessed as reduction in cell viability after 48 hrs by alamar blue assay; format: cell-based; details: Homo sapiens, HEK293, 48 h
Staphylococcus aureus [13] = experiment: Antibacterial activity against Staphylococcus aureus subsp. aureus Seattle 1945 (ATCC 25923) assessed as inhibition of visual growth after 24 hrs; format: functional
Summary of the method: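 MIC assay in Tryptic Soy broth (ATCC Medium 18). An overnight culture was diluted 5-fold, grown 1 h at 37°C, then diluted to OD600 0.01 (~10⁷ CFU/ml). Compounds were added in DMSO at fixed final concentrations (e.g. vancomycin 1.2-2.2 µM).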

Staphylococcus aureus [14] = experiment: Bactericidal activity against Staphylococcus aureus subsp. aureus Seattle 1945 (ATCC 25923) at 4 times MIC up to 24 hrs by agar dilution method; format: functional, organism-based
Summary of the method: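 Time-kill in ATCC Medium 18. […] Viable counts were taken at 0, 1, 2, 4, 6 and 24 h by dilution and plating on Medium 18 agar. Values are averages of triplicates.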

[15] = Therapeutic index, ratio of EC50 for human THLE3 cells to EC50 for Staphylococcus aureus subsp. aureus Seattle 1945 (ATCC 25923); format: cell-based; details: read-out: Ratio EC50
[16] = Therapeutic index, ratio of EC50 for HEK293 cells to EC50 for Staphylococcus aureus subsp. aureus Seattle 1945 (ATCC 25923); format: cell-based; details: human, read-out: Ratio EC50
[17] = tested on: Klebsiella pneumoniae subsp. pneumoniae; experiment: Antibacterial activity against multidrug resistant Klebsiella pneumoniae subsp. pneumoniae NCTC 9633 (ATCC 13883) assessed as reduction in bacterial growth incubated for 6 to 8 hrs; format: functional, organism-based; summary of the method: as §2
Acinetobacter baumannii = experiment: Antibacterial activity against multidrug resistant Acinetobacter baumannii 2208 (ATCC 19606) assessed as reduction in bacterial growth incubated for 6 to 8 hrs; format: functional; summary of the method: as §2
Pseudomonas aeruginosa = experiment: Antibacterial activity against multidrug resistant Pseudomonas aeruginosa NCTC 10332 (ATCC 10145) assessed as reduction in bacterial growth incubated for 6 to 8 hrs; format: functional, organism-based; summary of the method: as §2
Enterobacter cloacae = experiment: Antibacterial activity against multidrug resistant Enterobacter cloacae subsp. cloacae CDC 442-68 (ATCC 13047) assessed as reduction in bacterial growth incubated for 6 to 8 hrs; format: functional, organism-based; summary of the method: as §2
Staphylococcus aureus [18] = experiment: Antibacterial activity against methicillin susceptible Staphylococcus aureus subsp. aureus Seattle 1945 (ATCC 25923) assessed as reduction in bacterial growth incubated for 6 to 8 hrs

T1 sequence (P0A6F5 whole entry, looked up): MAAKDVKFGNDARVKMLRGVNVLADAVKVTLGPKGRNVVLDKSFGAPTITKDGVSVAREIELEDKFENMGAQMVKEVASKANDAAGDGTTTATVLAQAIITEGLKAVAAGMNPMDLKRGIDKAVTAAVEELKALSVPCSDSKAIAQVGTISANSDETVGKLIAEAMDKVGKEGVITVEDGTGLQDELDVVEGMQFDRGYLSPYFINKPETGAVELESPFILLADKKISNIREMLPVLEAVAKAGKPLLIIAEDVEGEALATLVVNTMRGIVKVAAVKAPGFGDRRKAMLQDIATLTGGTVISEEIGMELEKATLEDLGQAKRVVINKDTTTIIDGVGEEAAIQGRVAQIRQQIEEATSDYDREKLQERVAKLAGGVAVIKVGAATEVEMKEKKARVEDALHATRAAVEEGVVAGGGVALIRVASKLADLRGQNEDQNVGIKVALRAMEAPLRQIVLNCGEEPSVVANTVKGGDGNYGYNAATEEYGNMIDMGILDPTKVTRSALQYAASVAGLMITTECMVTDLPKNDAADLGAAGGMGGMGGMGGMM
T2 sequence (P10809 whole entry): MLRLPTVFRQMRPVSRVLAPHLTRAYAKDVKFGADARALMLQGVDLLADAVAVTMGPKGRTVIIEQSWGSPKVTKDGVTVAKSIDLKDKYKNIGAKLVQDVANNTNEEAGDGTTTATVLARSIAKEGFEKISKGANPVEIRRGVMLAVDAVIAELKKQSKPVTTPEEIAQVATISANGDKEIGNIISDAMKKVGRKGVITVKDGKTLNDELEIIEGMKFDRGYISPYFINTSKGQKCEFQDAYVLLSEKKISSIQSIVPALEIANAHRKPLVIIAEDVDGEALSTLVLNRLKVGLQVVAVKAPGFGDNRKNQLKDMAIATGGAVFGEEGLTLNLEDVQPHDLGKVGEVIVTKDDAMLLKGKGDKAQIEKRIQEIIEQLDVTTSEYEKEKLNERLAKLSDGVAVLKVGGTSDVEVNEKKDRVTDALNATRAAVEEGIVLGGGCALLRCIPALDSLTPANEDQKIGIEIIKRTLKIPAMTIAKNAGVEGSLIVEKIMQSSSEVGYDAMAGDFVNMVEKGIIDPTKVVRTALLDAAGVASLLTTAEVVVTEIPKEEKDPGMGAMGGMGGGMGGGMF
T2 sequence (P61604 whole entry, further chain): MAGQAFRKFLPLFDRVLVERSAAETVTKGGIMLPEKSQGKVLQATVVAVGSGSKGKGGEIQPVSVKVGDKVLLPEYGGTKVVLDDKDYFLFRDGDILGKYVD

SMILES	IC50 (E. coli GroEL/ES [1])	IC50 (E. coli GroEL/ES [2])	IC50 (E. coli GroEL/ES [3])	IC50 (E. coli GroEL/ES [4])	EC50 (Escherichia coli [6])	EC50 (Escherichia coli [7])	EC50 (Escherichia coli [8])	EC50 (Bacillus subtilis)	EC50 (Enterococcus faecium)	EC50 (Staphylococcus aureus [9])	IC50 (HSP60/HSP10 [10])	IC50 (HSP60/HSP10 [11])	EC50 [12]	MIC (Staphylococcus aureus [13])	Activity (Staphylococcus aureus [14])	EC50 [17]	EC50 (Acinetobacter baumannii)	EC50 (Pseudomonas aeruginosa)	EC50 (Enterobacter cloacae)	EC50 (Staphylococcus aureus [18])	further results
O=C(Nc1ccc(Sc2nc3ccccc3s2)c(Cl)c1)c1cc(Br)cc(Br)c1O	1.4 µM	> 100 µM	7.1 µM	1.4 µM	> 100 µM	2.3 µM	0.33 µM	0.1 µM	0.15 µM	0.13 µM	5.5 µM	3.6 µM	12 µM	0.6 µM (≈ 0.342 µg/mL)	Active	> 100 µM	30 µM	> 100 µM	> 100 µM	0.2 µM	IC50 (E. coli GroEL/ES [5]): > 250 µM; EC50 (HEK293): 78 µM; selectivity ratio [15]: 60; selectivity ratio [16]: 390
CN[C@@H](CC(C)C)C(=O)N[C@H]1C(=O)N[C@@H](CC(N)=O)C(=O)N[C@H]2C(=O)N[C@H]3C(=O)N[C@H](C(=O)N[C@@H](C(=O)O)c4cc(O)cc(O)c4-c4cc3ccc4O)[C@H](O)c3ccc(c(Cl)c3)Oc3cc2cc(c3O[C@H]2O[C@@H](CO)[C@H](O)[C@@H](O)[C@@H]2O[C@@H]2C[C@@](C)(N)[C@@H](O)[C@@H](C)O2)Oc2ccc(cc2Cl)[C@H]1O									0.3 µM	0.17 µM				1.6 µM (≈ 2.32 µg/mL)	Active	> 100 µM	17 µM	74 µM	> 100 µM	0.2 µM	
Cn1c(=O)c(C(=O)Nc2ccncc2)c(O)c2ccccc21	6.8 µM	> 100 µM	> 62.5 µM	5.7 µM	> 100 µM	21 µM	3.3 µM	0.47 µM	> 100 µM	1.3 µM	> 100 µM	> 250 µM	> 100 µM	8 µM (≈ 2.36 µg/mL)	Active	> 100 µM	> 100 µM	> 100 µM	> 100 µM	1.8 µM	EC50 (HEK293): > 100 µM; selectivity ratio [15]: > 55; selectivity ratio [16]: > 55

Reference: ChEMBL document CHEMBL3808280, “GroEL/ES inhibitors as potential antibiotics” (Bioorg Med Chem Lett, 2016)
